Measurements reported in ChEMBL document CHEMBL1817665, “Synthesis and identification of β-aryloxyquinolines and their pyrano[3,2-c]chromene derivatives as a new class of antimicrobial and antituberculosis agents” (2011).
≈ marks a conversion by molar mass, not a printed value.

Columns and labels:
Vibrio cholerae = experiment: Antibacterial activity against 10^8 CFU/mL Vibrio cholerae MTCC 3906 by NCCLS M100-S12(M7) broth microdilution method; type: functional
Outline: (§1)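 Broth microdilution in Mueller Hinton broth. Inoculum was adjusted by turbidity to 10^8 CFU/mL. Compounds came from 2000 µg/mL DMSO stocks. Primary screen used 500, 250 and 200 µg/mL; actives were retested at 100, 62.5, 50 and 25 µg/mL. Tubes were incubated overnight at 37 °C. […] A known-sensitivity organism was run in parallel.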

Salmonella typhi = experiment: Antibacterial activity against 10^8 CFU/mL Salmonella typhi MTCC 98 by NCCLS M100-S12(M7) broth microdilution method; type: functional, Salmonella enterica subsp. enterica serovar Typhi; conditions: Salmonella enterica; outline: as §1
Aspergillus fumigatus = experiment: […] activity against 10^8 CFU/mL Aspergillus fumigatus MTCC 3008 by NCCLS M100-S12(M7) broth microdilution method; type: functional
Candida albicans = experiment: […] activity against 10^8 CFU/mL Candida albicans MTCC 227 by NCCLS M100-S12(M7) broth microdilution method; type: functional
Escherichia coli = experiment: Antibacterial activity against 10^8 CFU/mL Escherichia coli MTCC 443 by NCCLS M100-S12(M7) broth microdilution method; type: functional; outline: as §1
Clostridium tetani = experiment: Antibacterial activity against 10^8 CFU/mL Clostridium tetani MTCC 449 by NCCLS M100-S12(M7) broth microdilution method; type: functional; outline: as §1
Bacillus subtilis = experiment: Antibacterial activity against 10^8 CFU/mL Bacillus subtilis MTCC 441 by NCCLS M100-S12(M7) broth microdilution method; type: functional; outline: as §1
[1] = system: Mycobacterium tuberculosis; experiment: Antituberculosis activity against Mycobacterium tuberculosis H37Rv at 250 ug/mL after 24 hrs by Lowenstein-Jensen method; type: functional
Streptococcus pneumoniae = experiment: Antibacterial activity against 10^8 CFU/mL Streptococcus pneumoniae MTCC 1936 by NCCLS M100-S12(M7) broth microdilution method; type: functional; outline: as §1
[2] = system: Mycobacterium tuberculosis; experiment: Antituberculosis activity against Mycobacterium tuberculosis H37Rv after 24 hrs by Lowenstein-Jensen method; type: functional

Compound | MIC99 (Vibrio cholerae) [mg/L] | MIC99 (Salmonella typhi) [mg/L] | MIC99 (Aspergillus fumigatus) [mg/L] | MIC99 (Candida albicans) [mg/L] | MIC99 (Escherichia coli) [mg/L] | MIC99 (Clostridium tetani) [mg/L] | MIC99 (Bacillus subtilis) [mg/L] | inhibition at 250 µg/mL [1] [%] | MIC99 (Streptococcus pneumoniae) [mg/L] | MIC [2] [mg/L]
Cc1ccc(Oc2nc3ccc(C)cc3cc2C=O)cc1 | 200 (≈ 721 µM) | 100 (≈ 361 µM) | 1000 (≈ 3610 µM) | 500 (≈ 1800 µM) | 50 (≈ 180 µM) | 200 (≈ 721 µM) | 250 (≈ 901 µM) | 84 | 200 (≈ 721 µM) | –
Cc1ccc(Oc2nc3ccccc3cc2C=O)cc1 | 250 (≈ 950 µM) | 100 (≈ 380 µM) | 500 (≈ 1900 µM) | 500 (≈ 1900 µM) | 100 (≈ 380 µM) | 250 (≈ 950 µM) | 500 (≈ 1900 µM) | 74 | 250 (≈ 950 µM) | –
NYSTATIN | – | – | 100 | 100 | – | – | – | – | – | –
CC1(C)S[C@@H]2[C@H](NC(=O)[C@H](N)c3ccccc3)C(=O)N2[C@H]1C(=O)O [AMPICILLIN] | 100 (≈ 286 µM) | 100 (≈ 286 µM) | – | – | 100 (≈ 286 µM) | 250 (≈ 715 µM) | 250 (≈ 715 µM) | – | 100 (≈ 286 µM) | –
COC1=CC(=O)C[C@@H](C)[C@]12Oc1c(Cl)c(OC)cc(OC)c1C2=O [GRISEOFULVIN] | – | – | 100 (≈ 283 µM) | 500 (≈ 1420 µM) | – | – | – | – | – | –
O=Cc1cc2ccccc2nc1Oc1ccc(Cl)cc1 | 500 (≈ 1760 µM) | 200 (≈ 705 µM) | > 1000 | 250 (≈ 881 µM) | 100 (≈ 352 µM) | 500 (≈ 1760 µM) | 200 (≈ 705 µM) | 64 | 62.5 (≈ 220 µM) | –
NNC(=O)c1ccncc1 [ISONIAZID] | – | – | – | – | – | – | – | – | – | 0.2 (≈ 1.46 µM)
Cc1ccc2nc(Oc3ccccc3)c(C=O)cc2c1 | 250 (≈ 950 µM) | 200 (≈ 760 µM) | 500 (≈ 1900 µM) | 250 (≈ 950 µM) | 200 (≈ 760 µM) | 200 (≈ 760 µM) | 250 (≈ 950 µM) | 62 | 500 (≈ 1900 µM) | –
COc1ccc2nc(Oc3ccc(C)cc3)c(C=O)cc2c1 | 500 (≈ 1700 µM) | 250 (≈ 852 µM) | 1000 (≈ 3410 µM) | 250 (≈ 852 µM) | 250 (≈ 852 µM) | 500 (≈ 1700 µM) | 250 (≈ 852 µM) | 23 | 500 (≈ 1700 µM) | –
COc1ccc2nc(Oc3ccc(Cl)cc3)c(C=O)cc2c1 | 200 (≈ 637 µM) | 200 (≈ 637 µM) | 1000 (≈ 3190 µM) | 500 (≈ 1590 µM) | 200 (≈ 637 µM) | 200 (≈ 637 µM) | 200 (≈ 637 µM) | 54 | 250 (≈ 797 µM) | –
Cc1ccc2nc(Oc3ccc(Cl)cc3)c(C=O)cc2c1 | 500 (≈ 1680 µM) | 100 (≈ 336 µM) | 1000 (≈ 3360 µM) | 500 (≈ 1680 µM) | 250 (≈ 840 µM) | 500 (≈ 1680 µM) | 500 (≈ 1680 µM) | 93 | 250 (≈ 840 µM) | 310 (≈ 1040 µM)
O=Cc1cc2ccccc2nc1Oc1ccccc1 | 500 (≈ 2010 µM) | 500 (≈ 2010 µM) | > 1000 | > 1000 | 500 (≈ 2010 µM) | 500 (≈ 2010 µM) | 1000 (≈ 4010 µM) | 95 | 500 (≈ 2010 µM) | 260 (≈ 1040 µM)
COc1ccc2nc(Oc3ccccc3)c(C=O)cc2c1 | 200 (≈ 716 µM) | 100 (≈ 358 µM) | > 1000 | 1000 (≈ 3580 µM) | 62.5 (≈ 224 µM) | 250 (≈ 895 µM) | 100 (≈ 358 µM) | 42 | 200 (≈ 716 µM) | –
